Measurements as given in ChEMBL document CHEMBL4364341, “Radiosensitization of Head and Neck Squamous Cell Carcinoma (HNSCC) by a Podophyllotoxin” (ACS Med Chem Lett, 2019).
Calls of active or inactive are those of the source. The rule behind the calls is not given here.

Assays:
[1] = biological target: T1, Nuclear factor erythroid 2-related factor 2 (Homo sapiens) (UniProt Q16236); test: Inhibition of Nrf2 in human FADU cells at 0.5 uM incubated for 48 hrs by immunofluorescence analysis; format: cell-based
T1 sequence (whole entry): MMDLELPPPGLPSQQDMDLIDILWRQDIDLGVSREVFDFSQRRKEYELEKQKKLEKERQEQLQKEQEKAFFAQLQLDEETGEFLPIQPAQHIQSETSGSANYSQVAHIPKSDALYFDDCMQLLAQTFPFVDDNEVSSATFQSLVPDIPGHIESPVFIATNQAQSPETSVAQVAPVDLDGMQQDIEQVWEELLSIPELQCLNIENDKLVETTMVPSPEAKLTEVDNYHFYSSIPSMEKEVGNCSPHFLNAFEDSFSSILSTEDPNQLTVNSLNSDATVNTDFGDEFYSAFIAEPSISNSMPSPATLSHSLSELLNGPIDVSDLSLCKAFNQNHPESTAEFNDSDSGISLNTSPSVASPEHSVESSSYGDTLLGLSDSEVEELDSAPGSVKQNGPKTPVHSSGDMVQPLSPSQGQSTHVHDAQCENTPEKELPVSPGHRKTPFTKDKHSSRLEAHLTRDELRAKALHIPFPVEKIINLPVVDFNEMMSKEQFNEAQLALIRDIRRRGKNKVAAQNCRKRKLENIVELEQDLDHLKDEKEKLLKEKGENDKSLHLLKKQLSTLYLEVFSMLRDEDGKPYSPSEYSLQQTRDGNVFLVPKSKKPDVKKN
In short: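 FaDu cells received compound, 5 Gy IR, or both, and Nrf2 was imaged by immunofluorescence 48 h later.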

FaDu [2] = test: Synergistic induction of apoptosis in human FADU cells at 0.5 uM followed irradiation with 5Gy IR incubated for 48 hrs by annexin V FITC and propidium iodide staining based flow cytometry; format: functional
In short: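 FaDu or SCC-25 cells, untreated, given 5 Gy IR, drug, or both. Apoptotic cells measured by annexin V flow cytometry 48 h after treatment. Percentage compared with control by t test.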

FaDu [3] = test: Antiproliferative activity against human FADU cells assessed as reduction in cell viability at 1 uM after 6 days by MTT assay relative to control; format: functional; conditions: 144 h
In short: (§1)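 FaDu or SCC-25 cells were grown in DMEM with 10% FBS at 37 °C and 5% CO2. They were seeded at 1000 cells/well in 96-well plates for 24 h, then dosed with compound (fresh DMSO stock diluted in medium) or vehicle. After 1 h, X-rays were given with a sliding 5 mm lead shield, so one plate held 0, 2.5, 5 and 10 Gy columns. After 6 days, MTT (0.5 mg/mL, 45 min) was added, then DMSO, and A570 was read. Values were normalised to the unirradiated vehicle control. Fractional inhibition = 1 − surviving fraction.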

FaDu [4] = test: Synergistic antiproliferative activity against human FADU cells assessed as fractional inhibition at 5 uM preincubated for 1 hr followed by irradiation with 5 Gy IR and measured after 6 days by MTT assay (reference value: 0.097); format: functional; in short: as §1
FaDu [5] = test: Synergistic induction of cell cycle arrest in human FADU cells assessed as decrease in cyclin B1 at 0.5 uM followed by irradiation with 5 Gy IR incubated for 48 hrs by immunoblot analysis; format: functional, cell-based
In short: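 FaDu cells received drug, 5 Gy IR, or both; vehicle-only controls. Lysates collected after 48 h and immunoblotted with primary antibodies to NRF2, cyclin B1, CDK1, Bax and Bcl-2. Membranes stripped and reprobed for beta-actin as loading control.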

SCC-25 [6] = test: Synergistic antiproliferative activity against human SCC25 cells assessed as fractional inhibition at 0.5 uM preincubated for 1 hr followed by irradiation with 5 Gy IR and measured after 6 days by MTT assay (reference value: 0.133); format: functional
In short: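 SCC-25 cells seeded 1000/well in 96-well plates in DMEM/10% FBS and left 24 h. Drug or vehicle added, then after 1 h X-irradiated to 2.5, 5 or 10 Gy on one plate using a shifted lead shield. Plates incubated 6 days, then MTT (0.5 mg/mL, 45 min), DMSO solubilisation, absorbance at 570 nm. Fractional inhibition = 1 − fraction of surviving cells.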

FaDu [7] = test: Synergistic induction of apoptosis in human FADU cells assessed as increase in caspase at 0.5 uM followed by irradiation with 5 Gy IR incubated for 48 hrs by luminescence based analysis; format: functional, cell-based
FaDu [8] = test: Induction of cell cycle arrest in human FADU cells assessed as decrease in CDK1 at 0.5 uM incubated for 48 hrs by immunoblot analysis; format: functional, cell-based
In short: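 FaDu cells received compound at 0.5 μM, 5 Gy IR, or both. After 48 h, lysates were immunoblotted for NRF2, cyclin B1, CDK1, Bax and Bcl-2. Membranes were then stripped and reprobed for β-actin as the loading control.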

SCC-25 [9] = test: Induction of cell cycle arrest in human SCC25 cells at 0.5 uM by propidium iodide staining based flow cytometry; format: functional
In short: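 Cell-cycle distribution was measured by propidium iodide staining and flow cytometry. Readings were taken 6 and 24 h after compound alone, 5 Gy IR alone, or the combination, against control.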

SCC-25 [10] = test: Synergistic induction of cell cycle arrest in human SCC25 cells at 0.5 uM followed by irradiation with 5Gy IR incubated for 6 hrs by propidium iodide staining based flow cytometry; format: functional
In short: (§2)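 FaDu or SCC-25 cells, untreated, given 5 Gy IR, drug, or drug plus 5 Gy. Cell-cycle distribution by propidium iodide staining and flow cytometry at 6 h and 24 h after treatment. G0/G1, S and G2/M fractions compared with control by t test.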

SCC-25 [11] = test: Antiproliferative activity against human SCC25 cells assessed as fractional inhibition at 0.05 uM after 6 days in absence of irradiation by MTT assay; format: functional; in short: as §1
FaDu [12] = test: Synergistic induction of cell cycle arrest in human FADU cells assessed as increase in accumulation at G2/M phase at 0.5 uM followed irradiation with 5Gy IR incubated for 24 hrs by propidium iodide staining based flow cytometry; format: functional; in short: as §2
SCC-25 [13] = test: Synergistic antiproliferative activity against human SCC25 cells assessed as combination index at 0.5 uM preincubated for 1 hr followed by irradiation with 5 Gy IR and measured after 6 days by MTT assay; format: functional
In short: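 SCC-25 cells grown in DMEM with 10% FBS at 37 °C, 5% CO2, seeded 1000 cells/well in 96-well plates and left 24 h. Drug in DMSO, diluted in complete medium, added 1 h before X-irradiation. A movable 5 mm lead shield gave 0, 2.5, 5 or 10 Gy on one plate. After 6 days, MTT readout at 570 nm. Combination index by Chou–Talalay from viability data.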

FaDu [14] = test: Synergistic antiproliferative activity against human FADU cells assessed as combination index at 5 uM preincubated for 1 hr followed by irradiation with 5 Gy IR and measured after 6 days by MTT assay; format: functional
In short: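 Combination index was calculated by the Chou–Talalay median-effect method from the 6-day MTT viability data of the single-plate compound/X-ray (2.5, 5, 10 Gy) design. CI < 1 denotes synergy, CI = 1 additivity and CI > 1 antagonism.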

COc1ccc2c(c1)N(CCO)C1=C(C(=O)OC1)C2c1ccccc1 (centres undefined)
inhibition [1]: Active
fold change (FC) (FaDu [2]): 3
inhibition at 1 µM (FaDu [3]): 20%
fractional inhibitory concentration index (FICI) (FaDu [4]): 0.633
Activity (FaDu [5]): Active
fractional inhibitory concentration index (FICI) (SCC-25 [6]): 0.658
Activity (FaDu [7]): Active
Activity (FaDu [8]): Active
Activity (SCC-25 [9]): inactive
Activity (SCC-25 [10]): inactive
fractional inhibitory concentration index (FICI) (SCC-25 [11]): 0.005
fold change (FC) (FaDu [12]): 2
CI (SCC-25 [13]): 0.395
CI (FaDu [14]): 0.324
